Experimental data taken from ChEMBL document CHEMBL3779824, “Design and synthesis of novel chalcones as potent selective monoamine oxidase-B inhibitors” (Eur J Med Chem, 2016).

How the values were obtained:
[1] = molecular target: T1, Amine oxidase [flavin-containing] A (Homo sapiens, UniProt P21397); experiment: Inhibition of recombinant human MAOA expressed in baculovirus infected BTI insect cell microsomes at 10 uM using MMTP as substrate preincubated for 5 mins followed by substrate addition by spectrophotometric analysis
T1 sequence (P21397 whole entry): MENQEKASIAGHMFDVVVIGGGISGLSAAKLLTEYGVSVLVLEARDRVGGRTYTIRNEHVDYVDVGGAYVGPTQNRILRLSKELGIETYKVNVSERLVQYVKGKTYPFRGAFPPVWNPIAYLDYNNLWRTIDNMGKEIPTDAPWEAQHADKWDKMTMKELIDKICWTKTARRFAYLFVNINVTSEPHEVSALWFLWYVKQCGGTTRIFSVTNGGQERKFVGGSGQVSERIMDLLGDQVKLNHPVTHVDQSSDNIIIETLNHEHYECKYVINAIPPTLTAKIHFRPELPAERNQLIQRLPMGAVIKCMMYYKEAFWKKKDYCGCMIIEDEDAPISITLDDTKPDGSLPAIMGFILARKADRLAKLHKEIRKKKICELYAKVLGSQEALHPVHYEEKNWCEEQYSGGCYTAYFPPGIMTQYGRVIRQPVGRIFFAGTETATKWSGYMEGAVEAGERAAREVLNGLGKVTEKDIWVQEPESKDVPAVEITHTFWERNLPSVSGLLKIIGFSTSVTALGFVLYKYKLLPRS
Outline: (§1)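 Insect-cell microsomes carrying recombinant human enzyme (25 µg per assay) in 0.1 M potassium phosphate. Incubated with inhibitor at 10 µM final (DMSO 3.3% v/v final) for 5 min at 37 °C. Started with MMTP at 0.15 mM. Absorbance increase followed at 420 nm at 37 °C, with v0 from ε 25000 M-1 cm-1. Activity given as a ratio to a DMSO-only control (100%).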

[2] = molecular target: T2, Amine oxidase [flavin-containing] B (Homo sapiens, UniProt P27338); experiment: Competitive inhibition of human MAOB overexpressed in Pichia pastoris using MMTP as substrate preincubated for 5 mins followed by substrate addition by UV/vis spectrophotometric analysis
T2 sequence (P27338 whole entry): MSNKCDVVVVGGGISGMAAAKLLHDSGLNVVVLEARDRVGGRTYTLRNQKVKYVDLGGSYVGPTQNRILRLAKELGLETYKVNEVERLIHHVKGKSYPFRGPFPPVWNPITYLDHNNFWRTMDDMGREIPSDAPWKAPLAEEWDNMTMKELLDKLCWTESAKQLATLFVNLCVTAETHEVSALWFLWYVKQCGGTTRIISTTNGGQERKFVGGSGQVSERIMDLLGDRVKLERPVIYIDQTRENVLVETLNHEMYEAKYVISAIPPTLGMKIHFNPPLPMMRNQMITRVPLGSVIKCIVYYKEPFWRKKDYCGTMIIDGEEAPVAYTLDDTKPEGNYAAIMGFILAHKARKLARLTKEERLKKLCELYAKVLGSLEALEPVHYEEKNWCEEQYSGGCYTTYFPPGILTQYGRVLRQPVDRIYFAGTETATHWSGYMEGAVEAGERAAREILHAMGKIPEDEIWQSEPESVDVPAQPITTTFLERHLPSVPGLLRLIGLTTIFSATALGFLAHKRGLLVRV
Outline: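 Purified recombinant human MAO-B in reaction buffer containing 0.25% v/v reduced Triton X-100. MMTP assay read at 420 nm in quartz cuvettes under aerobic conditions at 25 °C. MMTP was varied from 0.07 to 2.00 mM and inhibitor from 3 to 40 µM. Apparent kcat (v0/[E]) was plotted against substrate and fitted to competitive, uncompetitive and noncompetitive models to give Ki.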

[3] = molecular target: T2, Amine oxidase [flavin-containing] B; experiment: Inhibition of recombinant human MAOB expressed in baculovirus infected BTI insect cell microsomes using MMTP as substrate preincubated for 5 mins followed by substrate addition by spectrophotometric analysis
Outline: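 MAO-B in insect-cell microsomes, 25 µg in 0.1 M potassium phosphate with 3.3% v/v DMSO final. Preincubated with inhibitor for 5 min at 37 °C, then MMTP added at 0.15 mM. Absorbance read at 420 nm at 37 °C. Remaining activity relative to the DMSO control was fitted against log10[I] to a dose-response curve for IC50. Mean ± SEM of two experiments.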

[4] = molecular target: T2, Amine oxidase [flavin-containing] B; experiment: Inhibition of recombinant human MAOB expressed in baculovirus infected BTI insect cell microsomes at 10 uM using MMTP as substrate preincubated for 5 mins followed by substrate addition by spectrophotometric analysis; outline: as §1
[5] = molecular target: T2, Amine oxidase [flavin-containing] B; experiment: Time-dependent inhibition of recombinant human MAOB expressed in baculovirus infected BTI insect cell microsomes at IC50 using MMTP as substrate preincubated for 5 mins followed by substrate addition measured after 5 to 60 mins by spectrophotometric analysis
Outline: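 Microsomal human MAO-B was preincubated with inhibitor at 0.55 µM final for 5, 15, 30 or 60 min. Residual activity was then measured in the MMTP assay (420 nm, 37 °C). Rates expressed as apparent kcat (min-1); SEM from two replicates.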

Compound | inhibition at 10 µM [1] | Ki [2] | IC50 [3] | inhibition at 10 µM [4] | TDI [5]
O=C(/C=C/c1cccc2c1OCO2)c1cccc(OC(F)(F)F)c1 | 0% | 2360 nM | 1510 nM | 88% | 
O=C(/C=C/c1cccc2c1OCO2)c1cccc(C(F)(F)F)c1 | 16% | 780 nM | 550 nM | 96% | Not Active
COc1cccc(/C=C/C(=O)c2cccc(OC(F)(F)F)c2)c1OC | 0% |  |  | 41% | 
CSc1ccc(C(=O)/C=C/c2cccc3c2OCO3)cc1 | 0% | 550 nM | 950 nM | 86% | 
COc1cccc(/C=C/C(=O)c2cccc(C(F)(F)F)c2)c1OC | 0% |  | 4490 nM | 63% | 
CS(=O)(=O)c1ccc(C(=O)/C=C/c2cccc3c2OCO3)cc1 | 0% | 720 nM | 1000 nM | 93% | 
COc1cccc(/C=C/C(=O)c2ccc(S(C)(=O)=O)cc2)c1OC | 0% | 1150 nM | 1970 nM | 90% | 

The next lines start with the values.

inhibition at 10 µM [1] | Ki [2] | IC50 [3] | inhibition at 10 µM [4] | TDI [5] | Compound
0% |  |  | 27% |  | COc1cccc(/C=C/C(=O)c2ccccc2C(F)(F)F)c1OC
0% |  |  | 36% |  | COc1cccc(/C=C/C(=O)c2ccc(SC)cc2)c1OC
 |  |  | 7% |  | O=C(/C=C/c1cccc2c1OCO2)c1ccccc1C(F)(F)F
